# Source: PubChem BioAssay
# Hits are enriched below; roughly 3% of the tested compounds scored in any of these assays.
# rRNA inh HTS: inhibitors of bacterial rRNA selective over humanized ribosomes; E. coli WT GFP vs humanized-ribosome RFP mutants, fluorescence, 24 h; stronger effect = lower value; DMSO median 0, no signal -100; GFP signal change (wild-type ribosome), % (concentration not given with the values); actives 1.6% (n = 350,000); AID 720706;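 active means significant combined selectivity score with lowered wild-type GFP, culture density cut under 30%, mutant RFP and density less affected; inactive means any of these conditions unmet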
# C2C12 statin: suppression of simvastatin myotoxicity; C2C12 myotubes + simvastatin, ATP luminescence, 48 h; scaled: DMSO 0, geranylgeraniol control 100; rescue of ATP level, % at 7.49 µM; actives 0.78% (n = 330,000); AID 602340;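 active means mean ATP rescue above about 67%, or every replicate alone reaching that limit, limit read from the data, passing the limit was not always enough; inconclusive means no clear call, values can overlap the other calls; inactive means mean under the limit and some replicate under it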;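 further: myotubes were challenged with 10 µM simvastatin during compound exposure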
# PGC1a acetyl inh: lowers PGC1a acetylation signal in U2OS cells | AlphaScreen anti-acetyl-lysine; with virally co-expressed GCN5 acetyltransferase | inhibition, % at 15.6 µM | actives 0.17% (n = 350,000);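 active means every replicate shows inhibition of at least 40%; inconclusive means mean inhibition at least 40% but some replicate below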;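 further: 0% = neutral control wells and 100% = positive control wells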
# SIRT5 inh: blocks human SIRT5 desuccinylation of peptide; Q9NXA8; Purified SirT5, succinyl-peptide AMC, trypsin-coupled fluorescence; inhibition, % at 15 µM; actives 1.1% (n = 330,000); in the data active means inhibition above about 15%; inconclusive means no clear call, values can overlap the other calls
# Target sequence (Q9NXA8 whole entry, looked up): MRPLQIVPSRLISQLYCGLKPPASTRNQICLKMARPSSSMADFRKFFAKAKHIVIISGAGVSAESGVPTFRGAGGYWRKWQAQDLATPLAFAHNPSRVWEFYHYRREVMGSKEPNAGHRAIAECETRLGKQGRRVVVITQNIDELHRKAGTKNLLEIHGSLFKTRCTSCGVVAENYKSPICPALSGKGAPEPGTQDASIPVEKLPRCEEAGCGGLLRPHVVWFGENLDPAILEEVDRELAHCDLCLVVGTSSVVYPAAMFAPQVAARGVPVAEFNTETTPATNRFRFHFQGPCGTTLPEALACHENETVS
# Cneo AK release: causes C. neoformans cell lysis. adenylate kinase release luminescence, 4 h; normalised: neutral wells 0, clomiphene wells 100. lysis activity, % at 15 µM. actives 0.2% (n = 360,000). AID 651654;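 active means mean lysis activity across replicates of at least 80%, whatever share of replicates individually reach that level; inactive means mean lysis activity below 80%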
#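 Test system: log-phase Cryptococcus neoformans yeast cells. Input: 5 × 10^6 yeast cells/mL. Medium: fresh YPD growth medium. Doses: single dose. Incubation: static 4 h at 37 °C with compound, 1 h detection. Measured by: luminescent adenylate kinase detection reagent. Read-out: signal increase indicating cell lysis. Benchmarks: Clomiphene.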
# S100A4 inh HTS: blocks human S100A4 binding to myosin IIA peptide. S100A4/TAMRA-MyoIIA peptide fluorescence polarization. inhibition, % at 10.7 µM. actives 0.14% (n = 360,000). AID 652163;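 active means mean inhibition of at least 70% across replicates, with every replicate also reaching that level; inconclusive means mean inhibition reaches 70% but some replicates fall short; inactive means mean inhibition below 70%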
# Target sequence (P26447 whole entry, looked up): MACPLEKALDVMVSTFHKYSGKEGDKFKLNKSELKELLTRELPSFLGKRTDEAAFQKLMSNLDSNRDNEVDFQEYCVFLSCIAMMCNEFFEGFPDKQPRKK
#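 System – human S100A4 monomer protein, biochemical binding assay · Buffer or medium – Calcium-containing HEPES buffer, pH 7.2 · Timing – 5 min between mix addition and reading · Also added – TAMRA-labelled myosin IIA heavy-chain peptide probe, 5 nM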
# The depositor's hits bear a star; ? = inconclusive; nt = no result shown.
SMILES,rRNA inh HTS,C2C12 statin,PGC1a acetyl inh,SIRT5 inh,Cneo AK release,S100A4 inh HTS
O=C(CN1CCOCC1)Nc1ccccc1Sc1ccccc1,8,5,17,-2,nt,-4
O=C1NC(Cc2ccc(O)cc2)c2nc3ccc(Br)cc3c(=O)n2-c2ncccc21 (stereo not drawn),-21*,14,0,-8,nt,1
Cc1noc(C)c1S(=O)(=O)Nc1ccc2c(c1)C(=O)N([C@H](C)CO)C[C@H](C)[C@@H](CN(C)S(=O)(=O)c1ccc(F)cc1)OCCCC[C@H](C)O2,-5,nt,-17,7,1,-8
CC(C)C[C@H](NC(=O)c1[nH]cnc1C(=O)N[C@@H](Cc1ccccc1)C(=O)OCc1ccccc1)C(=O)OCc1ccccc1,3,137*,17,nt,0,-5
Cc1cc(N2CCCCC2)ccc1[N+](=O)[O-],-43*,nt,nt,-2,nt,-5
COc1cc(/C=C/C(=O)OCC(=O)N2CCC(Cc3ccccc3)CC2)ccc1O,-32*,nt,nt,nt,-2,3
CC(C)CC#Cc1ccc([C@@H]2[C@@H](CO)N3C(=O)CN(C(=O)Nc4ccc(F)cc4)C[C@@H]23)cc1,-15,nt,-2,-3,nt,-5
C[C@H](CO)N1C[C@H](C)[C@@H](CN(C)Cc2ccc(C(F)(F)F)cc2)Oc2ccc(NS(=O)(=O)c3ccc(F)cc3)cc2CC1=O,-3,83*,5,35*,5,-1
COc1ccc(CNC(=O)CN(C(=O)c2csnn2)c2ccccc2F)cc1,2,36,2,9,1,-4
COc1cc(C2c3sc(=O)[nH]c3SC3C4CCC(C4)C23)ccc1O (stereo not drawn),-32*,nt,5,-2,1,-3
CN1C(=O)c2cc(NC(=O)NC3CCCC3)ccc2OC[C@@H]2O[C@H](CC(=O)NC3CCC3)CC[C@H]21,4,-15,4,-8,0,-8
O=C(Nc1ccccc1F)N1CC(=O)N2[C@H](CO)[C@@H](c3ccc(-c4ccccc4)cc3)[C@H]2C1,2,nt,7,1,nt,124*
CN1[C@@H]2c3ccc(-c4cccnc4)c(=O)n3C[C@@H]2[C@@H](CO)[C@@H]1C(=O)N1CCc2ccccc2C1,2,23,nt,4,113*,-1
O=C(O)[C@H]1CCCC[C@H]1C(=O)Nc1ccc(S(=O)(=O)N2CCCCC2)cc1,1,6,nt,-3,5,-10
CC(C)CC#Cc1ccc2c(c1)O[C@H](CN(C)C(=O)Nc1ccccc1F)[C@H](C)CN([C@H](C)CO)S2(=O)=O,-2,17,1,18*,-1,-8
Cc1noc(C)c1S(=O)(=O)Nc1ccc2c(c1)C(=O)N([C@@H](C)CO)C[C@H](C)[C@H](CN(C)Cc1ccncc1)OCCCC[C@@H](C)O2,3,nt,8,-2,-1,-8
Cc1cccc(S(=O)(=O)N2CC[C@@H]3[C@@H](CO)Nc4ccc(C#Cc5ccccc5F)cc4[C@@H]32)c1,-2,-11,-2,-1,12,5
c1ccc(Cn2cc(CSc3ccccc3)nn2)cc1,-33*,0,9,1,1,-20
CC(C)OC(=O)NCCOC(=O)Nc1ccc(Cl)cc1,-21*,nt,nt,-5,nt,0
Cc1ccc(-n2nnnc2CNC(=O)c2ccc(Br)o2)cc1C,-4,-5,2,6,6,4
O=C(Cc1ccccc1)N1CC(=O)N2[C@H](C1)[C@@H](c1ccc(C3=CCCC3)cc1)[C@@H]2CO,3,nt,6,1,nt,5
Cc1ccc(OCC(=O)NNC(=O)C2CCN(c3ncnc4sc(C)c(C)c34)CC2)cc1,-17,4,nt,2,nt,1
C[C@H](CO)N1C[C@H](C)[C@@H](CN(C)Cc2ccc(C(F)(F)F)cc2)Oc2ccc(NS(=O)(=O)c3ccc(F)cc3)cc2C1=O,-1,7,103*,2,7,-7
Cc1noc(C)c1COc1cccc(C(=O)Nc2ccc3c(c2)OCO3)c1,-17,0,nt,nt,-1,-4
COCC#Cc1cnc2c(c1)C(=O)N([C@H](C)CO)C[C@@H](C)[C@H](CN(C)C(=O)C1CC1)O2,4,11,5,5,3,-4
